p97 inhibitor: inhibitors of human p97 ATPase, primary screen, biochemical; Transitional endoplasmic reticulum ATPase (Homo sapiens), P55072; inhibition, % at 8 µM; AID 1481, 2009; 220,000 compounds, 0.42% hits; recombinant p97 ATPase, Kinase-Glo ATP luminescence, 3 h; in the data active means inhibition above about 15%
DTT redox prof: compounds producing H2O2 with reducing agent – biochemical, NIH compound library profiling, artefact control for MLSCN library redox annotation, primary screen; DTT-dependent redox cycling H2O2, phenol red/HRP absorbance; 100% = 100 µM peroxide control, 0% = buffer; activation, % at 10 µM; 200,000 compounds, 0.03% hits; AID 878, 2007;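 active means activation of at least 50% relative to the plate's high and low controls in the primary single-dose screen; inactive means activation below 50%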;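 further: compound incubated with DTT at 0.8 mM final as the reducing agent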
PKD1 inh: inhibitors of human PKD1 kinase, biochemical, fluorescence polarization. Serine/threonine-protein kinase D1 (Homo sapiens), Q15139. PKD1 kinase fluorescence polarization assay. inhibition, % (test concentration not listed). 200,000 compounds, 0.056% hits; in the data active means inhibition above about 50%
RBBP9 inhibitor: human RBBP9 inhibitors, primary screen, biochemical, fluorescence polarization, FP-Rh probe, HTS. recombinant RBBP9. inhibition, % at 7.94 µM. 220,000 compounds, 0.2% hits;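 active means inhibition above the campaign mean of all tested compounds plus 3 SD, cut at about 14% in these data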
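Test system – recombinant human RBBP9 · Input – RBBP9 2.5 µM in dispensing solution, pre-mixing · Medium – Tris buffer pH 8.0, NaCl, Pluronic · Schedule – preincubation 30 min plus labeling 45 min at 25 °C · Measured by – fluorescence polarization · Measure – % inhibition · Controls – DMSO and no-protein wells · Replicates – one well per compound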
Arbovirus inh: antivirals against arbovirus infection, primary screen, cell-based, full library, 10K replicate subset | arbovirus infection cell-based antiviral screen | inhibition, % at 10 µM | 200,000 compounds, 0.37% hits | AID 1251, 2008; in the data active means inhibition above about 30%
Wee1 stabilizer: Wee1 degradation inhibitors, primary screen, cell-based, HeLa, Wee1K328M-luciferase, luminescence | 220,000 compounds, 1.2% hits | Wee1-like protein kinase (Homo sapiens), P30291 | HeLa Luc-Wee1K328M stability; 100% = proteasome inhibitor MG132 effect | reporter increase, % at 5 µM;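 active means activation above the mean of all tested compounds plus 3 SD, set per screening run, cut at about 8.8% in these data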;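 further: cells exposed to compound for 20 h before luminescence read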
RBBP9 confirm: human RBBP9 inhibitors, retest, confirmation, biochemical, fluorescence polarization, FP-Rh probe, triplicate | 410 compounds, 36% hits | recombinant RBBP9 | inhibition, % at 7.94 µM | shares compounds with RBBP9 inhibitor | AID 1537, 2009;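 active means inhibition above the hit cutoff derived for the primary screen, cut at about 15% in these data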
Hits are given with their value; n = inactive; x = no result given. A selection: hits, their analogues and other compounds. The true share with any hit is near 2.2%.

SMILES | p97 inhibitor | DTT redox prof | PKD1 inh | RBBP9 inhibitor | Arbovirus inh | Wee1 stabilizer | RBBP9 confirm
OC(CNC1Cc2ccccc2C1)COc1ccc(F)cc1 (stereo unspecified) | n | x | x | 15 | x | n | n
CN=c1scc(-c2ccco2)n1/N=C/c1ccc(O)c(O)c1 | n | n | n | 26 | n | n | n
O=C(Nc1ccccc1N1CCOCC1)c1ccc2c(c1)OCO2 | n | n | n | n | n | n | x
O=C(COc1cccc2cccnc12)N/N=C1\SCC(=O)N1Cc1ccco1 | n | n | n | n | n | n | x
COc1cc2ncnc(NCCCN3CCOCC3)c2cc1OC | n | x | x | 15 | x | n | n
COc1ccc(C(=O)O/N=C(\C)c2nccs2)cc1 | n | n | n | 19 | n | n | 39
Cn1c(CSc2nc3ccccc3s2)nnc1SCC(=O)NCc1cccnc1 | n | n | n | n | n | n | x
COc1ccc(/C=C2\CCn3c2nc2cc(C(=O)O)ccc2c3=O)cc1OC | n | x | x | n | x | n | x
CC(=O)Nc1c(F)cc(Br)cc1F | n | x | x | 16 | x | n | n
C#CCOCCOCCOCCNc1nc(N2CCN(C(=O)[C@H]([C@@H](C)CC)n3cc([C@@H](N)CC(C)C)nn3)CC2)nc(N2CCN(C(=O)[C@H](CCCCN)n3cc([C@@H](N)CC(C)C)nn3)CC2)n1 | n | n | n | n | n | n | x
CCOc1ccc(OCC(O)CNC2CCN(Cc3ccccc3)CC2)cc1 (stereo unspecified) | n | n | n | n | n | n | x
COc1ccc(C(=O)Nc2nc3cc4c(cc3s2)OCO4)c(OC)c1 | n | x | x | n | x | n | x
CNC(=S)N1CCC(c2nc3ccccc3s2)CC1 | n | n | n | n | n | n | x
CCNS(=O)(=O)c1ccc2c(c1)n(C)c(=O)n2C | n | n | n | n | n | n | x
CCC(CC)C(=O)Nc1ccccc1NC(C)=O | n | n | n | n | n | n | x
O=C(NN=C1CCCC1)c1ccccc1OCCOc1ccccc1 | n | n | n | 23 | n | n | n
CCc1cc(/C(Cc2ccc3ccccc3n2)=N\O)c(O)cc1O | n | n | n | 46 | n | n | 50
O=C(C[n+]1ccc(C(=O)NCCCO)cc1)c1cccc(Br)c1 | n | x | x | 63 | x | n | n
CN(C(=O)/C=C/c1ccco1)c1ccccc1C(=O)O | n | n | n | 17 | n | n | n
O=C(c1ccccc1F)N1CCN(c2ccc([N+](=O)[O-])cc2-n2cccc2)CC1 | n | x | x | 16 | x | n | n
CCOC(=O)C(C)(C)Sc1ncnc2nc[nH]c12 | n | n | n | 16 | n | n | n
C=CCN=c1scc(C)n1/N=C/c1ccc(O)c(O)c1 | n | n | n | 23 | n | n | 24
